# Compound activity (PubChem BioAssay)
# SENP1 inh – blocks the human SENP1 SUMO protease catalytic domain; recombinant SENP1 catalytic domain, CyPet-SUMO1-YPet FRET cleavage; inhibition, % at 10 µM; 0.21% of 360,000 active; AID 624204;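 active = inhibition at least 30% at 10 µM, raw YFP signal under a set limit, fluorescence ratio 0.5 to 1.5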;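 also: 0% = enzyme with DMSO and 100% = no enzyme wells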
# Target sequence (Q9P0U3 419-644 limits assumed): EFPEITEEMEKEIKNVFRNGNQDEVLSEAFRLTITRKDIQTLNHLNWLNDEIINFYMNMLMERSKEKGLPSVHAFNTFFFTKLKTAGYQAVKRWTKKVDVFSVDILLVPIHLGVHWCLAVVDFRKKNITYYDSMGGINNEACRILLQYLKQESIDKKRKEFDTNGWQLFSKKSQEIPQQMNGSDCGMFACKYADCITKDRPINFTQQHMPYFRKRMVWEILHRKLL
#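 Test system: human SENP1 catalytic domain; medium: Tris pH 8 buffer plus EDTA, NaCl, BME, BSA, NP40, catalase; incubation: 50 min reaction at room temperature; technique: FRET, CFP and YFP emission; controls: no-enzyme low control and enzyme-plus-DMSO high control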
# SENP8 block-1 – inhibitors of human SENP8 protease; 0.64% of 360,000 active; recombinant SENP8, Nedd8 substrate fluorescence; Q96LD8; inhibition, % at 20 µM; in the data active = inhibition mostly above about 40%, no sharp cut-off; inactive = mostly below about 27%
# SENP6 block – blocks the human protease SENP6. Q9GZR1. Recombinant SENP6 catalytic domain, aminoluciferin luminescence. inhibition, % at 10 µM. 1.8% of 330,000 active. AID 2599;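 active = inhibition above about 50% at the single tested dose, limit read from the data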;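 also: plate controls were DMSO wells with enzyme for no effect and DMSO wells lacking enzyme for full effect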
# SENP8 block-2 – SENP8 protease inhibition; purified SENP8, Z-RLRGG-aminoluciferin cleavage, luminescence; inhibition, % at 10 µM; 1.2% of 330,000 active; in the data active = inhibition above about 50%
# SENP7 inh – SENP7 protease inhibition; Q9BQF6; recombinant SENP7, Z-RLRGG-aminoluciferin luminescence, 40 min; inhibition, % at 5 µM; 1.5% of 330,000 active; AID 434973;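 active = inhibition above about 50% at the single test dose, limit read from the data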;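 also: plate controls were DMSO with enzyme for no effect and no enzyme buffer wells for full effect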
# Target sequence (Q9BQF6 706-1050 limits assumed): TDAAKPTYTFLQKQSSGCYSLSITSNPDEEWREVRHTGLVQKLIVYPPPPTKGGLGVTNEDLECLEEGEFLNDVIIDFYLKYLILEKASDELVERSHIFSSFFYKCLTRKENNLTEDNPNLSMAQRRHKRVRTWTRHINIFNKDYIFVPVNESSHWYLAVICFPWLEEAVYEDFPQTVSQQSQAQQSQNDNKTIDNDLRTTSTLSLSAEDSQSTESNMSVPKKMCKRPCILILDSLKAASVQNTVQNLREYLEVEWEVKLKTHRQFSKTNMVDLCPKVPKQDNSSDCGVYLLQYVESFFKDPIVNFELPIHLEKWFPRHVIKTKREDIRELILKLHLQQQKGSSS
# SENP8 conf – SENP8 (human) inhibition, single concentration confirmation | shares compounds with SENP8 block-1 | purified SENP8, Nedd8-AMC/pro-Nedd8 cleavage fluorescence, 30 min | inhibition, % at 25 µM | 15% of 1,400 active; in the data active = inhibition mostly above about 39%, no sharp cut-off; inactive = mostly below about 34%
# Starred values were filed as active, the others as inactive; · = no result shown; ! = a repeat was not active. Compounds with a hit are over-represented: about 2.5% of the library has one in this group of screens.
SMILES,SENP1 inh,SENP8 block-1,SENP6 block,SENP8 block-2,SENP7 inh,SENP8 conf
COc1ccc(OCC(=O)OCC(=O)NC2CCCCC2C)cc1 (centres undefined),2,46*,6,5,2,10
CCn1c(SCC(=O)NC2CCCCC2)nnc1C(C)NC(=O)c1ccccc1F (centres undefined),-10,5,-25,0,-4,·
COc1ccccc1NS(=O)(=O)c1cc(NC(=O)c2cccc(S(=O)(=O)N(C)C)c2)ccc1N1CCOCC1,4,32*,-3,-8,5,9
COc1ccccc1NC(=O)CN1CC(=O)Nc2ccccc21,0,13,-8,-7,-3,·
COc1ccc2c(CC(=O)OCC(=O)N3CCc4ccccc43)coc2c1,0,9,-3,0,1,·
Cn1c2ccccc2c2nnc(NN)nc21,4,77*,17,4,-11,38*
Cc1nc(NCc2ccco2)c2c(C)c(C)sc2n1,1,-2,11,-2,1,·
CC(C)c1ccc(-n2nnnc2SCc2nc(N)nc(N)n2)cc1,-1,4,·,·,·,·
O=C(O)CC1c2ccccc2CCN1S(=O)(=O)c1cccs1 (centres undefined),2,43*,-16,-3,-6,-9
Nc1ncnc2c1ncn2-c1ccccc1Cl,1,4,·,·,·,·
O=C(O)C1CC(=O)N(C2CCCCC2)C1c1ccccc1 (centres undefined),2,41*,-19,0,4,10
CC(C)(C)NC(=O)NC(=O)C[n+]1ccc(Cc2ccc([N+](=O)[O-])cc2)cc1,3,50*,15,10,7,17
C=C(C)Cn1c(NCCOC)nc2c1c(=O)[nH]c(=O)n2C,1,40*,-3,-6,0,9
O=C(Nc1nc(-c2ccccn2)cs1)c1cccc(S(=O)(=O)N2CCOCC2)c1,-5,18,15,9,9,·
COc1ccc(CN(C2CCCC2)S(=O)(=O)c2ccc(-n3cnnn3)cc2)cc1,-1,44*,-14,-8,4,23
O=c1oc2c(CN3CCCCC3)c(O)ccc2cc1-c1nc2ccccc2[nH]1,-25,-250,·,·,·,·
Nc1scc2c(C(=O)O)nn(-c3ccccc3)c(=O)c12,-3,40*,-17,12,6,20
Cc1nc([N+](=O)[O-])c(Br)n1CC(=O)c1ccc(Cl)cc1,3,42*,8,7,5,12
CCn1c2ccc(C)cc2c2nnc(NN)nc21,0,69*,4,0,8,21
Cc1ccc(NC(=O)c2ccc(N3CCOCC3)c([N+](=O)[O-])c2)cc1S(=O)(=O)N1CCOCC1,2,44*,-3,-3,7,30
CC1=NN(c2ccccc2)C(=O)C1C(=S)SC1CC(=O)NC1=O (centres undefined),5,45*,·,·,·,17
CCc1ccc(N2C(=O)C(Cl)=C(N3CCOCC3)C2=O)cc1,9,41*,-6,-7,9,13
O=C(CCc1ccccc1)OCCOC(=O)CCc1ccccc1,0,13,-15,-4,6,·
CCCCN1C2=C(C(=O)CC(C)(C)C2)C(c2ccccc2)C2=C1c1ccccc1C2=O (centres undefined),1,54*,-4,0,18,13
CC1(C)C=C2C(=NN(c3ccccc3)C(N)=C2C#N)CO1,-15,54*,24,36,10,97*
SMILES,SENP1 inh,SENP8 block-1,SENP6 block,SENP8 block-2,SENP7 inh,SENP8 conf
O=C(O)c1cccc2c1C(=O)c1ccccc1-2,1,13,-9,1,0,·
COc1ccc(S(=O)(=O)Nc2ccc3c(c2)C(=O)N([C@H](C)CO)C[C@H](C)[C@@H](CN(C)C(=O)Nc2ccc(C(F)(F)F)cc2)O3)cc1,3,13,4,-2,5,·
CCC(=O)N1CCN(c2ccc(NC(=O)c3ccc([N+](=O)[O-])o3)cc2)CC1,-1,43*,·,·,·,26
COc1ccc(CN2CC(C(=O)NCCCN3CCCC(C)C3)CC2=O)cc1 (centres undefined),0,7,5,-2,-1,·
Cc1ccc(S(=O)(=O)Nc2ccccc2)cc1[N+](=O)[O-],2,17,·,·,·,·
c1ccc(N2CCN(c3nc4cc5c(cc4s3)OCO5)CC2)cc1,-26,-2,-2,-2,-4,·
NC(=O)CC(NC(=O)c1ccccc1)c1ccc(NCCc2ccc(Cl)cc2)c([N+](=O)[O-])c1 (centres undefined),16,44*,1,-5,1,-1
CC(C)Nc1ccc(C(CC(N)=O)NC(=O)c2ccccc2)cc1[N+](=O)[O-] (centres undefined),0,44*,-10,-1,4,7
CCc1cccc(CC)c1-n1c(SCC(=O)N2CCCc3ccccc32)nc(O)cc1=O,-1,9,4,10,-4,·
C/C(=N\NC(=O)c1ccncc1)c1cccs1,1,8,-8,-4,4,·
CN(C)c1cccc2c(S(=O)(=O)NC(=O)[C@H]3O[C@@H](n4cnc5c(N)ncnc54)[C@H](O)[C@@H]3O)cccc12,5,-359,·,·,·,·
COc1ccc(OCc2cn(CC(=O)c3ccc(O)cc3)nn2)cc1,-2,22,·,·,·,·
CCC1ON(c2ccccc2)C2c3nc4ccccc4n3CC12 (centres undefined),0,3,-19,-20,10,·
CN(C)c1oc(-c2cccs2)nc1C#N,0,-462,-10,1,2,·
CCOc1ccc(N/C=C/C(=O)c2ccc(C)cc2)c([N+](=O)[O-])c1,11,43*,-13,-7,-7,19
COc1ccc2cc3[n+](cc2c1OC)CCc1cc2c(cc1-3)OCO2,28,53*!,4,9,10,32
O=[N+]([O-])c1ccc(NN=Cc2ccccc2O)nc1,-33,-198,·,·,·,·
COc1cccc(NC(=O)CN(C)C(=O)c2ccccn2)c1,-2,14,15,13,10,·
OC[C@@H]1CN(Cc2cccs2)C[C@H](n2cnc3c(N4CCCC4)ncnc32)O1,-2,9,·,·,·,·
O=[N+]([O-])c1ccc(N2CCN(c3nc(-c4ccc(Cl)cc4)cs3)CC2)cc1,1,43*,-12,-7,6,-9
Cc1ccc(Cl)cc1NC(=O)C[n+]1ccc(Cc2ccc([N+](=O)[O-])cc2)cc1,3,23,3,0,19,·
CC(=O)C1=C(C)NC2(O)c3ccccc3C(=O)C12O (centres undefined),-4,66*,4,6,4,53*
Cc1onc(-c2ccccc2)c1C(=O)NCCc1ccc(Cl)cc1,0,51*,-11,1,4,5
Cc1ccc(Cn2cc(/C=N/Nc3ccc([N+](=O)[O-])cn3)c3ccccc32)cc1,-23,24,-5,7,8,·
